Measurements taken from ChEMBL document CHEMBL3407390, “α2-adrenoceptor antagonists: synthesis, pharmacological evaluation, and molecular modeling investigation of pyridinoguanidine, pyridino-2-aminoimidazoline and their derivatives” (J Med Chem, 2015).

Columns and labels:
[1] = target: T1, Adrenergic receptor alpha-2 (Homo sapiens, UniProt P08913+P18825+P18089); assay: Displacement of [3H]-RX-821002 from human alpha-2 adrenergic receptor in brain prefrontal cortex membrane by liquid scintillation spectrometry; type: cell membranes
T1 sequence (P08913 whole entry): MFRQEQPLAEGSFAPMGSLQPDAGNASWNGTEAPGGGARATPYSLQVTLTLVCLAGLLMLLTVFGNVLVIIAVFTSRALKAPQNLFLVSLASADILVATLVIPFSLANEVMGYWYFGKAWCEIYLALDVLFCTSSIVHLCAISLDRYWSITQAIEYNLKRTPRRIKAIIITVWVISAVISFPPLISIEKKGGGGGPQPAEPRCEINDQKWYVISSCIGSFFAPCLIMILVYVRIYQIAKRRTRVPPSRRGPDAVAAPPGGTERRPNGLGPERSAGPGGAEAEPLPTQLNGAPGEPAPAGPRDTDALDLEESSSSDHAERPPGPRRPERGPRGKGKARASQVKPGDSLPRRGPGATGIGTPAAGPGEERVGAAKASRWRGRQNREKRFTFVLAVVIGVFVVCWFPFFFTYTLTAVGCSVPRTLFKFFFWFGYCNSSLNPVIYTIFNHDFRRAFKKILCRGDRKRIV
T1 sequence (P18825 whole entry): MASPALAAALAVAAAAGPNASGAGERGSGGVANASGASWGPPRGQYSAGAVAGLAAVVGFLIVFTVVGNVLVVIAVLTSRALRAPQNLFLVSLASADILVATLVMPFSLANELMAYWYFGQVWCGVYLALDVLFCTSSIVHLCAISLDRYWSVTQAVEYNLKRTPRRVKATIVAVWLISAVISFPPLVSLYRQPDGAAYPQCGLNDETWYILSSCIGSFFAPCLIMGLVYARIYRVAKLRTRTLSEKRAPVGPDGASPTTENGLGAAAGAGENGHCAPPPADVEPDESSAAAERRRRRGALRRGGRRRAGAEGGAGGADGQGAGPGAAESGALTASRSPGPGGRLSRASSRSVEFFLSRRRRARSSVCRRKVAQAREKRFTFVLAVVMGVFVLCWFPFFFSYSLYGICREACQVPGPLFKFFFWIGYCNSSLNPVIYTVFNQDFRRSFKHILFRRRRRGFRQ
T1 sequence (P18089 whole entry): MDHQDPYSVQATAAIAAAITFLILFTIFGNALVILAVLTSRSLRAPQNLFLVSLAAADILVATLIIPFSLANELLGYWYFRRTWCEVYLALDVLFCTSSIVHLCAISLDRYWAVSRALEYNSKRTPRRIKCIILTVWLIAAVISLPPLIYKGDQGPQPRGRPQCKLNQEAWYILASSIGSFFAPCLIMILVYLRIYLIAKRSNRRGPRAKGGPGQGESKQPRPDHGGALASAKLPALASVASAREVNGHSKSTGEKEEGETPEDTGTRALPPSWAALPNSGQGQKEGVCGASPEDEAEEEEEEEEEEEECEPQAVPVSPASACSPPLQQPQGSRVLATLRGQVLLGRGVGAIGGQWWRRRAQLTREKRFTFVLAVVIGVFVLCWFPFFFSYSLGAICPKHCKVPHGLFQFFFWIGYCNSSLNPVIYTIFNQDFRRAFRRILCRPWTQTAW
Summary of the method: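 Human prefrontal cortex brain membranes incubated with [3H]RX821002 (2 nM) in 50 mM Tris-HCl, pH 7.5, for 30 min at 25 °C, with competitor at 10 concentrations (10⁻¹²–10⁻³ M). Bound and free ligand separated by rapid vacuum filtration through GF/C filters, then scintillation counting. Adrenaline (10⁻⁵ M) defined nonspecific binding. Ki from one-site nonlinear regression, expressed as pKi.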

[2] = target: T1, Adrenergic receptor alpha-2; assay: Antagonist activity at human alpha-2 adrenergic receptor in brain prefrontal cortex membrane assessed as inhibition of UK14304-induced [35S]-GTPgammaS binding by liquid scintillation spectrometry; type: functional, cell membranes
Summary of the method: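 Human prefrontal cortex membranes (40 μg protein) incubated 120 min at 30 °C with shaking in 50 mM Tris-HCl pH 7.4 with 1 mM EGTA, 3 mM MgCl2, 100 mM NaCl, GDP and 0.5 nM [35S]GTPγS. Compounds at 10 concentrations (10⁻¹²–10⁻³ M) were tested against agonist UK14304. Filtration through GF/C filters, then scintillation counting. Nonspecific binding defined with 10 μM unlabeled GTPγS; nonlinear curve analysis.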

Rattus norvegicus [3] = assay: Induction of noradrenaline release from Sprague-Dawley rat in prefrontal cortex at 1 to 100 uM local administration measured for every 70 mins by microdialysis; type: functional
Summary of the method: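 Male Sprague-Dawley rats (250–300 g), probe placed in PFC under 1.5% isoflurane; tested 18–24 h later. Probe perfused with aCSF (pH 7.4) at 1 μL/min. Compounds dissolved in aCSF were given by reverse dialysis at 1, 10, then 100 μM, each for 70 min. Dialysates collected every 35 min; NA measured by HPLC with amperometric detection. Values are % of mean basal (first 3–4 samples); three animals/group.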

Rattus norvegicus [4] = assay: Induction of noradrenaline release from Sprague-Dawley rat in prefrontal cortex at 10 mg/kg, ip […] by microdialysis; type: functional; conditions: route intraperitoneal

pKi [1] | SMILES | also measured
6.19 | Cl.N=C(N)Nc1ccccn1 | 
5.62 | Cl.N=C(N)Nc1ccc(Br)cn1 | 
5.7 | Cl.N=C(N)Nc1ccc(Cl)cn1 | 
6.03 | Cc1ccc(NC(=N)N)nc1.Cl | 
6.78 | Cl.N=C(N)Nc1ccc2c(n1)CCCC2 | EC50 [2]: 2.71 µM
4.12 | CCNc1ccc(NC(=N)N)nc1.Cl | 
3.79 | Cl.N=C(N)Nc1cccnc1 | 
5.18 | Cl.N=C(N)Nc1ccc(Cl)nc1 | 
4.97 | Cc1ccc(NC(=N)N)cn1.Cl | 
5.57 | Cl.N=C(N)Nc1cnc2c(c1)CCCC2 | 
6.35 | CCNc1ccc(NC(=N)N)cn1.Cl | 
5 | Cl.N=C(N)Nc1ccc([N+](=O)[O-])cn1 | 
5 | Cl.N=C(N)Nc1ccc(N)cn1 | 
6.21 | Cl.N=C(Nc1ccccc1)Nc1ccccn1 | 
6.02 | Cc1ccc(NC(=N)Nc2ccccc2)nc1.Cl | 
6.75 | Cl.N=C(Nc1ccccc1)Nc1ccc2c(n1)CCCC2 | 
5.38 | Cl.N=C(NCCO)Nc1ccccn1 | 
5.21 | Cc1ccc(NC(=N)NCCO)nc1.Cl | 
5.83 | Cl.N=C(NCCO)Nc1ccc2c(n1)CCCC2 | 
6.32 | Cl.N=C(NCc1ccco1)Nc1ccccn1 | 
6.28 | Cc1ccc(NC(=N)NCc2ccco2)nc1.Cl | 
6.67 | Cl.N=C(NCc1ccco1)Nc1ccc2c(n1)CCCC2 | EC50 [2]: 37.01 µM
5.71 | CCCNC(=N)Nc1ccc(Cl)cn1.Cl | 
6.74 | CCCNC(=N)Nc1ccc(C)cn1.Cl | 
4.4 | Cl.c1ccc(NC2=NCc3ccccc3N2)cc1 | 
6.26 | Cl.OCCNC1=NCc2ccccc2N1 | EC50 [2]: 60.34 µM
5.35 | Cl.c1coc(CNC2=NCc3ccccc3N2)c1 | 
4.33 | CCCNC1=NCc2ccccc2N1.Cl | 

SMILES | pKi [1] | also measured
Cl.c1ccc(NC2=NCCN2)nc1 | 6.44 | 
Cl.Clc1ccc(NC2=NCCN2)nc1 | 6.25 | 
Cc1ccc(NC2=NCCN2)nc1.Cl | 6.41 | 
Cl.c1cc2c(nc1NC1=NCCN1)CCCC2 | 6.27 | EC50 [2]: 3.57 µM
CCNc1ccc(NC2=NCCN2)nc1.Cl | 5.65 | 
Cl.c1cncc(NC2=NCCN2)c1 | 5.28 | 
Cl.c1nc2c(cc1NC1=NCCN1)CCCC2 | 7.02 | EC50 [2]: 4.23 µM; Emax (Rattus norvegicus [3]): 148%; Activity (Rattus norvegicus [4]): 138%
CCNc1ccc(NC2=NCCN2)cn1.Cl | 7.13 | EC50 [2]: 6.71 µM; Emax (Rattus norvegicus [3]): 429%; Activity (Rattus norvegicus [4]): 186%
Cl.OCCNC1=NCc2cccnc2N1 | 4.49 | 
Cl.c1coc(CNC2=NCc3cccnc3N2)c1 | 4.5 | 
Cl.c1cnc2c(c1)CN=C(NCc1ccc3c(c1)OCO3)N2 | 5.3 | 
